Laboratory results reported in ChEMBL document CHEMBL4359893, “Synthesis, structure-activity relationship and trypanocidal activity of pyrazole-imidazoline and new pyrazole-tetrahydropyrimidine hybrids as promising chemotherapeutic agents for Chagas disease” (Eur J Med Chem, 2019).

What was measured:
[1] = Cytotoxicity against African green monkey Vero cells assessed as reduction in cell viability by measuring ATP level after 72 hrs by Celltiter-Glo assay; assay type: cell-based; details: chlorocebus sabaeus
Outline: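 Vero cells seeded at 1.5 × 10⁴ cells/well, exposed 24 h later to 1.95–500 µM compound for 72 h at 37 °C. Viability read as ATP luminescence (CellTiter-Glo). DMSO ≤1% as control. CC50 from linear regression; at least three independent assays in duplicate.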

Trypanosoma cruzi [2] = experiment: Trypanocidal activity against luciferase expressing Trypanosoma cruzi Dm28c trypomastigotes isolated from infected Vero cells assessed as reduction in parasite viability after 24 hrs by luciferase-luminescence assay; assay type: functional, organism-based
Outline: (§1)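 Trypomastigotes at 1 × 10⁶ parasites/well treated 24 h at 37 °C with 0.41–100 µM compound. Y strain viability read by ATP luminescence (CellTiter-Glo); Dm28c-Luc viability read by luciferase activity. IC50/IC90 by linear regression. Benznidazole positive and DMSO ≤1% negative controls.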

Trypanosoma cruzi [3] = experiment: Trypanocidal activity against intracellular amastigote stage of luciferase expressing Trypanosoma cruzi Dm28c infected in Vero cells assessed as reduction in parasite viability after 72 hrs in presence of luciferin by luciferase luminescence analysis
Trypanosoma cruzi [4] = experiment: Trypanocidal activity against Trypanosoma cruzi Y strain bloodstream trypomastigotes isolated from infected Swiss webster mouse cardiac cells assessed as reduction in parasite viability after 24 hrs by Celltiter-Glo assay; assay type: functional, organism-based; outline: as §1
[5] = Selectivity index, ratio of CC50 for African green monkey Vero cells to IC50 for Trypanosoma cruzi Y strain bloodstream trypomastigotes isolated from infected Swiss webster mouse cardiac cells; assay type: toxicity; details: read-out: Ratio CC50/IC50
[6] = Selectivity index, ratio of CC50 for African green monkey Vero cells to IC50 for intracellular amastigote stage of luciferase expressing Trypanosoma cruzi Dm28c infected in Vero cells; assay type: toxicity, cell-based; details: read-out: Ratio CC50/IC50
[7] = Selectivity index, ratio of CC50 for African green monkey Vero cells to IC50 for luciferase expressing Trypanosoma cruzi Dm28c trypomastigotes isolated from infected Vero cells; assay type: toxicity; details: read-out: Ratio CC50/IC50
[8] = Selectivity index, ratio of CC50 for mouse cardiomyocyte infected with intracellular amastigote stage of Trypanosoma cruzi Y strain to IC50 for amastigote stage of Trypanosoma cruzi Y strain; assay type: toxicity, cell-based; details: read-out: Ratio CC50/IC50
[9] = Cytotoxicity against mouse cardiomyocytes infected with intracellular amastigote stage of Trypanosoma cruzi Y strain assessed as reduction in cardiomyocyte viability after 72 hrs by Celltiter-Glo assay; assay type: cell-based, Cardiac Muscle Cell
Outline: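 Primary heart muscle cells from 18-day mouse fetuses, dissociated with trypsin/collagenase II, grown in DMEM with 7% FBS, 2% chicken embryo extract, 1 mM L-glutamine, antibiotics, 37 °C, 5% CO₂. Plated at 5 × 10⁴ cells/well and treated 72 h. Viability read by ATP luminescence. CC50 from linear regression; DMSO ≤1% control; at least three independent assays in duplicate.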

Cruzipain [10] = biological target: T1, Cruzipain (Trypanosoma cruzi, UniProt P25779); experiment: Inhibition of Trypanosoma cruzi cruzipain assessed as reduction in enzymatic activity using Z-FR-AMC fluorogenic peptide substrate incubated for 45 mins by spectrophotometry analysis
Outline: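 Soluble trypomastigote protein extract (lysis in Tris pH 8.0/NaCl/glycerol/Triton X-100, 25,000 g supernatant) used as enzyme source. Incubated with 30 µM Z-FR-AMC in 10 mM sodium acetate pH 5.0 with 1 mM DTT, co-incubated with inhibitor concentrations, 45 min at 37 °C. AMC release read by fluorescence. Substrate self-degradation and DMSO ≤1% controls.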

Trypanosoma cruzi [11] = experiment: Potency index, ratio of compound IC90 to benznidazole IC90 for Trypanocidal activity against intracellular amastigote stage of luciferase expressing Trypanosoma cruzi Dm28c infected in Vero cells; assay type: functional
Trypanosoma cruzi [12] = experiment: Trypanocidal activity against intracellular amastigote stage of Trypanosoma cruzi Y strain infected in Swiss webster cardiac cells assessed as reduction in parasite viability
[13] = biological target: Cruzipain (Trypanosoma cruzi) (UniProt P25779); experiment: Potency index, ratio of compound IC50 to E-64 IC50 for inhibition of Trypanosoma cruzi cruzipain
Cruzipain [14] = biological target: T1, Cruzipain; experiment: Irreversible inhibition of Trypanosoma cruzi cruzipain

T1 sequence (P25779 whole entry): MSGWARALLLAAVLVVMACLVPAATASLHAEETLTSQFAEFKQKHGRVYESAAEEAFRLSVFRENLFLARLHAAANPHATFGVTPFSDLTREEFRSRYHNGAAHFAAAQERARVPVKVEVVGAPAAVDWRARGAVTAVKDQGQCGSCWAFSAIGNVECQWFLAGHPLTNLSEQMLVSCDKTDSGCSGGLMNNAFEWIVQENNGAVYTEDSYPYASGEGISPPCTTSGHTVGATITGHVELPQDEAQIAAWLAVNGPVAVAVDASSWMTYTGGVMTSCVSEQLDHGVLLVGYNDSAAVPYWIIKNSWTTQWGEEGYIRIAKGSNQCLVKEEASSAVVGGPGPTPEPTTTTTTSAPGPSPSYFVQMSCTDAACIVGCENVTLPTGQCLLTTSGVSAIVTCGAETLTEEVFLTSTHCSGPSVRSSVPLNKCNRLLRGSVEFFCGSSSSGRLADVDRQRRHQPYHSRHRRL
Sequence of Cruzipain (Trypanosoma cruzi) (P25779 123-467 limits assumed): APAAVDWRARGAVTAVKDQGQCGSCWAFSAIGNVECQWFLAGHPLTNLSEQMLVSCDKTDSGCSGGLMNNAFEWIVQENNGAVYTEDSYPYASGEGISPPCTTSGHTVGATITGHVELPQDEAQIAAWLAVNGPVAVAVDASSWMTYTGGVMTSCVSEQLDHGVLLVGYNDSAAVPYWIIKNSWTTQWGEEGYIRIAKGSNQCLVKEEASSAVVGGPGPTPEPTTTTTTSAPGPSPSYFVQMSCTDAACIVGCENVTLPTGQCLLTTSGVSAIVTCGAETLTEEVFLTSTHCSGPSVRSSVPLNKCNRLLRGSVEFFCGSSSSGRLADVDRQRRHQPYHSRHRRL

IC50 (Cruzipain [10])	Ratio IC50 [13]	IC50 (Cruzipain [14])	Structure (SMILES)	CC50 at 72 h [1]	IC50 (Trypanosoma cruzi [2])	IC90 (Trypanosoma cruzi [2])	IC50 (Trypanosoma cruzi [3])	IC90 (Trypanosoma cruzi [3])	IC50 (Trypanosoma cruzi [4])	IC90 (Trypanosoma cruzi [4])	selectivity ratio [5]	selectivity ratio [6]	selectivity ratio [7]	selectivity ratio [8]	CC50 at 72 h [9]	Ratio (Trypanosoma cruzi [11])	IC50 (Trypanosoma cruzi [12])
			Nc1c(C2=NCCN2)cnn1-c1ccc(F)cc1	> 500 µM	> 100 µM	> 100 µM	> 100 µM	> 100 µM	> 100 µM	> 100 µM							
			Nc1c(C2=NCCCN2)cnn1-c1cc(Cl)cc(Cl)c1	> 500 µM	> 100 µM	> 100 µM	> 100 µM	> 100 µM	> 100 µM	> 100 µM							
			Nc1c(C2=NCCN2)cnn1-c1cccc(Cl)c1	> 500 µM	53.3 µM	81.1 µM	20.6 µM	55 µM	31.3 µM	> 100 µM	> 15.9	> 24.3	9.4				
24 µM	8		Nc1c(C2=NCCN2)cnn1-c1cc(Cl)cc(Cl)c1	257 µM	9.5 µM	28.9 µM	16.5 µM	29.9 µM	30.9 µM	> 100 µM	8.3	15.6	27.1	30.3	379 µM	4.4	12.5 µM
			Nc1c(C2=NCCN2)cnn1-c1cccc(Br)c1	352 µM	> 100 µM	> 100 µM	67.4 µM	> 100 µM	27.7 µM	> 100 µM	12.7	5.2					
			COc1ccc(-n2ncc(C3=NCCN3)c2N)cc1	> 500 µM	> 100 µM	> 100 µM	63.4 µM	> 100 µM	> 100 µM	> 100 µM		> 7.9					
			Nc1c(C2=NCCN2)cnn1-c1ccccc1	> 500 µM	> 100 µM	> 100 µM	84.2 µM	> 100 µM	> 100 µM	> 100 µM		> 5.9					
		3 µM	CC(C)C[C@H](NC(=O)[C@@H]1O[C@H]1C(=O)O)C(=O)NCCCCN=C(N)N														
			Nc1c(C2=NCCCN2)cnn1-c1cccc(Br)c1	> 500 µM	> 100 µM	> 100 µM	> 100 µM	> 100 µM	> 100 µM	> 100 µM							
			Nc1c(C2=NCCCN2)cnn1-c1ccc(Br)cc1	> 500 µM	> 100 µM	> 100 µM	> 100 µM	> 100 µM	> 100 µM	> 100 µM							
180 µM	60		Nc1c(C2=NCCN2)cnn1-c1ccc(Cl)c(Cl)c1	244 µM	10.5 µM	29 µM	13.6 µM	30.5 µM	28.3 µM	> 100 µM	8.6	17.9	23.3	32.4	412 µM	4.4	12.7 µM
			Nc1c(C2=NCCCN2)cnn1-c1ccccc1	> 500 µM	> 100 µM	> 100 µM	> 100 µM	> 100 µM	> 100 µM	> 100 µM							
			COc1ccc(-n2ncc(C3=NCCCN3)c2N)cc1	> 500 µM	> 100 µM	> 100 µM	> 100 µM	> 100 µM	> 100 µM	> 100 µM							
			Nc1c(C2=NCCCN2)cnn1-c1ccc(Cl)c(Cl)c1	> 500 µM	> 100 µM	> 100 µM	> 100 µM	> 100 µM	> 100 µM	> 100 µM							
			Nc1c(C2=NCCCN2)cnn1-c1ccc(F)cc1	> 500 µM	> 100 µM	> 100 µM	> 100 µM	> 100 µM	> 100 µM	> 100 µM							
			Nc1c(C2=NCCCN2)cnn1-c1cccc(Cl)c1	> 500 µM	> 100 µM	> 100 µM	> 100 µM	> 100 µM	> 100 µM	> 100 µM							
			Nc1c(C2=NCCN2)cnn1-c1ccc(Cl)cc1	> 500 µM	78.9 µM	> 100 µM	> 100 µM	> 100 µM	84.2 µM	> 100 µM	> 5.9		> 6.3				
			Nc1c(C2=NCCCN2)cnn1-c1ccc(Cl)cc1	> 500 µM	> 100 µM	> 100 µM	> 100 µM	> 100 µM	> 100 µM	> 100 µM							
			Nc1c(C2=NCCN2)cnn1-c1ccc(Br)cc1	> 500 µM	> 100 µM	> 100 µM	84.2 µM	> 100 µM	52.3 µM	> 100 µM	> 9.5	> 5.9					
			O=C(Cn1ccnc1[N+](=O)[O-])NCc1ccccc1 [BENZNIDAZOLE]	> 500 µM	19.1 µM	94.1 µM	1.9 µM	6.9 µM	23.3 µM	> 100 µM	> 21.4	> 263	> 26.3	> 555	> 500 µM		0.9 µM
